The text below walks through data of ChEMBL document CHEMBL1681736, “Towards more specific O6-methylguanine-DNA methyltransferase (MGMT) inactivators” (Bioorg Med Chem, 2011).

Molecules are shown by their SMILES. pIC50: −log10 of the molar value.

For the first data set, the target named is T1, Methylated-DNA--protein-cysteine methyltransferase (Homo sapiens, UniProt P16455).
T1 sequence (P16455 whole entry): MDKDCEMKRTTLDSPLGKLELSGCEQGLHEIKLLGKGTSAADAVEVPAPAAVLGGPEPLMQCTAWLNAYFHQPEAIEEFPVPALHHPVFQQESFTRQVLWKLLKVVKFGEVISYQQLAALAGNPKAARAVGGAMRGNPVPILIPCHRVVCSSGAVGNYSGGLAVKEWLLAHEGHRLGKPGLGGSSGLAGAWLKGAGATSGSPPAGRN
The data set is described as follows: Inactivation of human O-6-methylguanine-DNA methyltransferase assessed as [3H]methylated protein formation by liquid scintillation counting in presence of [3H]methylated calf thymus DNA.
Consider `Nc1ccc(Oc2ccc(Nc3nc(N)nc(OCc4ccccc4)c3[N+](=O)[O-])cc2)cc1`, for which the pIC50 (usually the IC50 on a negative log10 scale, so that one unit is a factor of ten) was below 3.22.

Regarding `Nc1nc(OCc2cc(Br)cs2)c2[nH]cnc2n1` [LOMEGUATRIB], the pIC50 is 8.52.

`Nc1ccc(C(=O)c2ccc(Nc3nc(N)nc(OCc4ccccc4)c3[N+](=O)[O-])cc2)cc1`: the negative-log IC50 (pIC50) was below 3.22.

Tested on in a further data set: not listed separately
The data set is described as follows: Solubility of the compound in phosphate buffer. The format is physicochemical. Summed up:
(§1)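 Solubility was assessed while setting up thermal denaturation experiments with salmon sperm DNA (68% A–T base-pair content). Each buffer (phosphate, MES, Tris) was tried alone and also mixed with DMSO or ethanol.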
As to `Nc1ccc(Nc2ccc(Nc3nc(N)nc(OCc4ccccc4)c3[N+](=O)[O-])cc2)cc1`, the solubility entry is given as “Insoluble”.

For the molecule `Nc1ccc(Oc2ccc(Nc3nc(N)nc(OCc4ccccc4)c3[N+](=O)[O-])cc2)cc1`, the solubility result is listed as “Insoluble”.

Regarding `Nc1ccc(Cc2ccc(Nc3nc(N)nc(OCc4cc(Br)cs4)c3[N+](=O)[O-])cc2)cc1`, the solubility entry is on record as “Insoluble”.

Regarding `Nc1ccc(Cc2ccc(Nc3nc(N)nc(OCc4ccccc4)c3[N+](=O)[O-])cc2)cc1`, the solubility entry is given as “Insoluble”.

For the molecule `Nc1ccc(Nc2ccc(Nc3nc(N)nc(OCc4cc(Br)cs4)c3[N+](=O)[O-])cc2)cc1`, the solubility result is “Insoluble”.

With `Nc1ccc(Oc2ccc(Nc3nc(N)nc(OCc4cc(Br)cs4)c3[N+](=O)[O-])cc2)cc1`, the solubility entry is “Insoluble”.

Take `Nc1ccc(C(=O)c2ccc(Nc3nc(N)nc(OCc4ccccc4)c3[N+](=O)[O-])cc2)cc1`: the solubility result is given as “Insoluble”.

In the case of `Nc1ccc(C(=O)c2ccc(Nc3nc(N)nc(OCc4cc(Br)cs4)c3[N+](=O)[O-])cc2)cc1`, the solubility result is on record as “Insoluble”.

Tested on in another data set: not listed separately
The data set is described as follows: Solubility of the compound in Tris buffer. The format is physicochemical. Summed up: as §1
Regarding `Nc1ccc(Nc2ccc(Nc3nc(N)nc(OCc4ccccc4)c3[N+](=O)[O-])cc2)cc1`, the solubility entry is “Insoluble”.

As to `Nc1ccc(Oc2ccc(Nc3nc(N)nc(OCc4ccccc4)c3[N+](=O)[O-])cc2)cc1`, the solubility entry is “Insoluble”.

As for `Nc1ccc(Cc2ccc(Nc3nc(N)nc(OCc4cc(Br)cs4)c3[N+](=O)[O-])cc2)cc1`, the solubility result was “Insoluble”.

Turning to `Nc1ccc(Cc2ccc(Nc3nc(N)nc(OCc4ccccc4)c3[N+](=O)[O-])cc2)cc1`, the solubility entry was “Insoluble”.

As for `Nc1ccc(Nc2ccc(Nc3nc(N)nc(OCc4cc(Br)cs4)c3[N+](=O)[O-])cc2)cc1`, the solubility entry is “Insoluble”.

Consider `Nc1ccc(Oc2ccc(Nc3nc(N)nc(OCc4cc(Br)cs4)c3[N+](=O)[O-])cc2)cc1`, for which the solubility entry was “Insoluble”.

With `Nc1ccc(C(=O)c2ccc(Nc3nc(N)nc(OCc4ccccc4)c3[N+](=O)[O-])cc2)cc1`, the solubility entry was “Insoluble”.

Regarding `Nc1ccc(C(=O)c2ccc(Nc3nc(N)nc(OCc4cc(Br)cs4)c3[N+](=O)[O-])cc2)cc1`, the solubility entry is “Insoluble”.

Tested on in the next data set: not listed separately
The data set is described as follows: Solubility of the compound in MES buffer. The format is physicochemical. Summed up:
as §1
On to `Nc1ccc(Nc2ccc(Nc3nc(N)nc(OCc4ccccc4)c3[N+](=O)[O-])cc2)cc1`, for which the solubility result is “Insoluble”.

As to `Nc1ccc(Oc2ccc(Nc3nc(N)nc(OCc4ccccc4)c3[N+](=O)[O-])cc2)cc1`, the solubility entry is “Insoluble”.

Regarding `Nc1ccc(Cc2ccc(Nc3nc(N)nc(OCc4cc(Br)cs4)c3[N+](=O)[O-])cc2)cc1`, the solubility result is “Insoluble”.

With `Nc1ccc(Cc2ccc(Nc3nc(N)nc(OCc4ccccc4)c3[N+](=O)[O-])cc2)cc1`, the solubility result is listed as “Insoluble”.

Take `Nc1ccc(Nc2ccc(Nc3nc(N)nc(OCc4cc(Br)cs4)c3[N+](=O)[O-])cc2)cc1`: the solubility result is given as “Insoluble”.

As for `Nc1ccc(Oc2ccc(Nc3nc(N)nc(OCc4cc(Br)cs4)c3[N+](=O)[O-])cc2)cc1`, the solubility entry is “Insoluble”.

As to `Nc1ccc(C(=O)c2ccc(Nc3nc(N)nc(OCc4ccccc4)c3[N+](=O)[O-])cc2)cc1`, the solubility result is listed as “Insoluble”.

Consider `Nc1ccc(C(=O)c2ccc(Nc3nc(N)nc(OCc4cc(Br)cs4)c3[N+](=O)[O-])cc2)cc1`, for which the solubility entry was “Insoluble”.
